The conditions of series [1]: pH 7.2; cited from earlier work.
A short description of series [2]: UV-vis spectra in KMOPS buffer pH 7.2. The series is classed as physicochemical. As to conditions: for ε365 / ε405: 0.1 mM in KMOPS buffer; for ε365: 365 nm; for ε405: 405 nm; for λmax: 0.1 mM solution in KMOPS buffer.
Series [3] in a line: 1PE photolysis at 365 and 405 nm. Format: physicochemical. As to conditions: for Φu(365) quantum yield of photolysis / sensitivity (ε365Φu): 365 nm; for Φu(365) quantum yield of photolysis / Φu(405) quantum yield of photolysis: 0.1 mM in KMOPS buffer; for Φu(365) quantum yield of photolysis / sensitivity (ε365Φu) / Φu(405) quantum yield of photolysis / sensitivity (ε405Φu): pH 7.2; for sensitivity (ε365Φu) / sensitivity (ε405Φu): KMOPS buffer; for Φu(405) quantum yield of photolysis / sensitivity (ε405Φu): 405 nm; for yield of DA or sulpiride released (365 nm): photolysis at 365 nm; for yield of DA or sulpiride released (365 nm) / yield of DA or sulpiride released (405 nm): measured by HPLC, KMOPS pH 7.2; for yield of DA or sulpiride released (405 nm): photolysis at 405 nm. In outline:
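Test compound at 0.1 mM in KMOPS buffer (100 mM KCl, 10 mM MOPS, adjusted to pH 7.2 with KOH), irradiated with one-photon light. Released dopamine quantified by HPLC to give chemical yield.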

A short description of series [4]: 2-photon excitation. Format: physicochemical. As to conditions: excitation at 740 nm, KMOPS buffer pH 7.2. In outline: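 Two-photon uncaging of test compound in KMOPS buffer (100 mM KCl and 10 mM MOPS, brought to pH 7.2 with KOH), with excitation at 740 nm.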
Series [5] in a line: Spontaneous hydrolysis in the dark, buffer, by HPLC. The series is classed as physicochemical. As to conditions: 100-μM solution in KMOPS buffer pH 7.2, HPLC.
For series [6], the target named is T1, D2 receptors on substantia nigra dopamine neurons (Mus musculus, UniProt P61168). Format: cell-based.
T1 sequence (P61168 whole entry): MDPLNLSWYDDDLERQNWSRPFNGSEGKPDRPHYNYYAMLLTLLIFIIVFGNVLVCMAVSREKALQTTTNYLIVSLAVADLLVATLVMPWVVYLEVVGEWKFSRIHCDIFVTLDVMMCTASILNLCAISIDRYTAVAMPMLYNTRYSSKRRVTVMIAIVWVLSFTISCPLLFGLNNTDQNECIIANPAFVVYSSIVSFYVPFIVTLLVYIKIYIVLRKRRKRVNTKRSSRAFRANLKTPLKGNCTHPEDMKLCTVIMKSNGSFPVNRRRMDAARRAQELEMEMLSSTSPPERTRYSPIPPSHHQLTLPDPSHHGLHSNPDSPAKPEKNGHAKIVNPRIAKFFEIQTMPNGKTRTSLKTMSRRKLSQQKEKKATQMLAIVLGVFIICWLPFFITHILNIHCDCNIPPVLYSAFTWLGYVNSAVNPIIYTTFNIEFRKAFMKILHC
Series [7] addresses T1, D2 receptors on substantia nigra dopamine neurons. The series is classed as cell-based. As to conditions: CyHQ-sulpiride 5 μM, 1 s flash; quinpirole 300 nM or dopamine 1 μM.
Series [8] concerns D2 receptor. As to conditions: cited from earlier work.
The target in series [9] is human D2 receptors. As to conditions: cited from earlier work.
For series [10], the target named is rat D2 receptors. As to conditions: cited from earlier work.

“Also recorded” adds a separate entry of the source. Read-outs that look alike come from different tables or passages of the source.

Here are results for five compounds from PMC7101055 (ACS Chemical Neuroscience, 2020).

Regarding `COc1cc(C(Oc2ccc(CNC(=O)CCCC/C=C/C(C)C)cc2OC)C(=O)O)c([N+](=O)[O-])cc1OC` (stereo not drawn), in series [1], the “decomposition in the dark in 24 h” value is listed as 1.7%.

Turning to `N#Cc1c(O)ccc2ccc(COc3ccc(CCN)cc3OCc3ccc4ccc(O)c(C#N)c4n3)nc12` [(CyHQ)2-O,O-DA, 2,2′-(((4-(2-Aminoethyl)-1,2-phenylene)bis(oxy))bis(methylene))bis(7-hydroxyquinoline-8-carbonitrile)], in series [2], the ε365 was found to be 5480 M^–1 cm^–1, the ε405 is on record as 324 M^–1 cm^–1 and the λmax was found to be 364 nm. In addition, in series [3], the “Φu(365) quantum yield of photolysis” value is reported as 0.19, the “sensitivity (ε365Φu)” value is listed as 1044, the “Φu(405) quantum yield of photolysis” value is reported as 0.19 and the “sensitivity (ε405Φu)” value was 61. Also, in [3], the “yield of DA or sulpiride released (365 nm)” value is reported as 16% and the “yield of DA or sulpiride released (405 nm)” value turned out to be 15%. Further, the “chemical yield of dopamine” value in series [3] (range over 365 and 405 nm photolysis) was 15–16%. In series [3] (wavelength not stated in the sentence (1PE)), this compound yielded a photochemical quantum yield of 0.19. Moreover, the “δu 2-photon uncaging action cross-section” value in series [4] was determined as 0.12 GM. Besides, the “dark stability: no spontaneous hydrolysis in the dark observed within the time given” value in series [5] was 100 h.

In the case of `NCCc1ccc(O)c(O)c1` [dopamine], the “rise time of current from 10 to 90% of the peak” value stood at 270 ms in series [6] (iontophoretically applied dopamine (1 M, 10 ms 100 nA pulse)) and 141 ms in series [6] (synaptically released dopamine (IPSC, single stimulation)). Besides, the “time constant of decay τ of D2 current after CyHQ-sulpiride photolysis” value in series [7] is listed as 307 ms. Besides, the koff in series [8] is 1.69 min^–1.

Turning to `CCN1CCCC1CNC(=O)c1cc(S(N)(=O)=O)ccc1OC` (stereo not drawn) [sulpiride], the “effect on CyHQ-O-DA flash response” value in series [6] (sulpiride 500 nM, CyHQ-O-DA 150 μM) is “all response was blocked”. In addition, in series [6] (sulpiride 1 μM, CyHQ-O-DA 1 mM in the dark), the “reversal of the dark current produced by CyHQ-O-DA” value is on record as “unable to fully reverse the effect”. In addition, the Ki in [9] was 9.4 nM; in [10], 6.9 nM.

On to “(8-Cyano-7-hydroxyquinolin-2-yl)methyl(3,4-dihydroxyphenethyl)carbamate [CyHQ-N-DA]”, for which, in [2], the ε365 stood at 6700 M^–1 cm^–1, the ε405 is 251 M^–1 cm^–1 and the λmax is reported as 364 nm. In series [3], the “Φu(365) quantum yield of photolysis” value is given as 0.19, the “sensitivity (ε365Φu)” value was 1283, the “Φu(405) quantum yield of photolysis” value is 0.20 and the “sensitivity (ε405Φu)” value was 50. In series [3], the “yield of DA or sulpiride released (365 nm)” value was determined as 60% and the “yield of DA or sulpiride released (405 nm)” value came to 49%. In addition, in [4], the “δu 2-photon uncaging action cross-section” value is given as “did not photolyze through 2PE; also recorded: n.p. ^c”. Further, the “dark stability: no spontaneous hydrolysis in the dark observed within the time given” value in [5] stood at 24 h.
